TAG inh – inhibitors of triacylglycerol accumulation. 0.66% of 230,000 active. inhibition, % at 12.5 µM. H9c2 cells, Nile Red lipid (TAG) fluorescence; cells loaded with 200 µM oleic acid;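 active means pattern-corrected inhibition of lipid staining of at least 50% with the nuclear-stain viability signal not falling by more than 50%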;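 further: 0% = DMSO wells and 100% = triacsin C control wells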
Beta cell apopt – blocks beta cell apoptosis | INS-1E cytokine-induced death, ATP luminescence, 48 h; percent of positive-control rescue, neutral wells zero | 0.8% of 300,000 active | AID 435005 | protection from apoptosis, % (concentration not given with the values);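 active means Every replicate reaches about 75%, or at least half do and their mean reaches it too, limit read from the data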;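 further: 0% = cytokine-treated negative control wells and 100% = positive control rescue; higher means more ATP so stronger rescue from cytokine killing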
Bfl-1 A1 inh – inhibitors of the anti-apoptotic protein A1, read as caspase activation | MEF A1-2A-BIM cells, Caspase-Glo 3/7 luminescence, 3 h; percent of clofoctol response, vehicle zero | caspase activation, % (concentration not given with the values) | 0.066% of 330,000 active;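 active means over half of replicate activation scores above 10%, or exactly half above 10 with the replicate mean above 10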
CSC inhib – blocks cancer stem cells. inhibition, % at 7.5 µM. 1.1% of 300,000 active. cancer stem cell-like cells viability, luminescence; in the data active means inhibition above about 75%; tested in HMLE shEcad cells
T cruzi inh – T. cruzi replication inhibition | 1.4% of 300,000 active | inhibition, % (concentration not given with the values) | T. cruzi beta-gal in NIH3T3, luminescence, 90 h | AID 1885;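 active means mean inhibition across valid replicates above about 55%, limit read from the data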;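 further: signal also drops with host cell toxicity which is not excluded here; 0% = plate median of DMSO wells and 100% = zero luminescence signal; higher percent means less beta-gal luminescence so fewer parasites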
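Incubation – ≥90 h infection period, 3 h prior cell attachment · System – NIH/3T3 fibroblasts plus reporter T. cruzi · Doses – compound pinned at 50 nL/well, DMSO · Read-out basis – percent inhibition of parasite-derived β-gal signal · Signal – luminescent β-galactosidase signal after 60 min lysis · Also added – 5000 T. cruzi trypomastigotes/well · Medium – Low-serum DMEM with 2% FBS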
Calb FLC – affects C. albicans growth with fluconazole; C. albicans CaCi-2 + fluconazole, Alamar Blue growth, 48 h; growth inhibition, % (no concentration beside the values); 0.57% of 300,000 active; AID 1979;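 active means growth inhibition above about 58% in most replicates, limit read from the data, passing the limit was not always enough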;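 further: all wells also contain fluconazole at 8 µg/ml as a sub-toxic cotreatment; 0% = median of DMSO wells and 100% = median of geldanamycin control wells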
Active calls of the source: *. In the library only some 3.1% were active in any assay of this set; here they are far more common.

COc1ccc(Cn2c(SCc3ccccc3C)nc3cc(OC)c(OC)cc3c2=N)cc1 was read as TAG inh 59*, Beta cell apopt 108*, Bfl-1 A1 inh 0, CSC inhib 100*, T cruzi inh 48 and Calb FLC 47.
Screening CN=c1c([N+](=O)[O-])nn(-c2ccc3c(c2)OCCO3)n1O returned TAG inh -7, Beta cell apopt 34, Bfl-1 A1 inh -2, CSC inhib 1, T cruzi inh 61* and Calb FLC 26.
COc1ccc(/C(C)=N\Nc2nc(-c3ccccc3)cc(=O)[nH]2)cc1 was read as Beta cell apopt 0, Bfl-1 A1 inh 0, CSC inhib 5, T cruzi inh 19 and Calb FLC 0.
For CCc1ccc2c(c1)/C(=C/C(=O)c1cccs1)C(=O)N2 the results were TAG inh -4, Beta cell apopt -11, Bfl-1 A1 inh 0, CSC inhib 50, T cruzi inh -1 and Calb FLC 98*.
O=C(CSCC(=O)Nc1ccccc1)N/N=C/c1c(O)ccc2ccccc12 was read as Beta cell apopt -11, Bfl-1 A1 inh 0, CSC inhib 58, T cruzi inh 14 and Calb FLC 113*.
Screening Nc1ncnc2c1ncn2[C@@H]1O[C@H](CNCc2ccccc2OC2OC(CO)C(O)C(O)C2O)[C@@H](O)[C@H]1O (stereo not given in full) returned TAG inh -20.
Screening CC1=CC2=C(OC1N(C)C)c1cccc3cccc(c13)C2=O (stereo not given) returned Beta cell apopt -20, Bfl-1 A1 inh 0, CSC inhib 27, T cruzi inh 9 and Calb FLC 96*.
Cc1nnc(-c2ccccc2)c(=O)n1/N=C/c1c(O)ccc2ccccc12 was read as TAG inh 2, Beta cell apopt 88*, Bfl-1 A1 inh 0, CSC inhib 12, T cruzi inh 65* and Calb FLC -1.
`CN(C)c1cc[n+](Cc2c(Cl)cccc2Cl)cc1` gave TAG inh -127, Beta cell apopt 97*, Bfl-1 A1 inh 1, CSC inhib 7, T cruzi inh 50 and Calb FLC -14.
For COc1ccccc1C(CNC(=O)C1CC(=O)N(Cc2ccccc2)C1)N1CCCC1 (stereo not given) the results were TAG inh 4, Beta cell apopt -2, Bfl-1 A1 inh 0 and CSC inhib -14.
CC(C)C[C@H]1CN=C(Nc2ccccc2)N1CCCC1CCCCC1 was read as TAG inh -1, Beta cell apopt 49, Bfl-1 A1 inh 0, CSC inhib 27, T cruzi inh 41 and Calb FLC 77*.
Cc1ccc(-c2csc3ncnc(N4CCN(S(=O)(=O)c5ccc(C#N)cc5)CC4)c23)cc1 was read as TAG inh -15.
Screening O=[N+]([O-])c1cccc(-c2ccc(/C=N/NC(=S)Nc3ccccc3)o2)c1 returned Beta cell apopt 10, Bfl-1 A1 inh -2, CSC inhib 26, T cruzi inh 56* and Calb FLC -5.
Cc1ccccc1NC(=S)c1nc2ccccc2[nH]1 was read as Beta cell apopt 32, Bfl-1 A1 inh -2, CSC inhib 26, T cruzi inh 31 and Calb FLC 13.
C[C@H](CO)N1C[C@H](C)[C@@H](CN(C)C(=O)Nc2ccccc2)Oc2ccc(NC(=O)Cn3cnnn3)cc2C1=O was read as TAG inh 8, Beta cell apopt -10 and Bfl-1 A1 inh 0.
COc1ccc(-c2nnc(NC(=O)c3ccc4c(c3)OCCO4)o2)cc1 was read as Beta cell apopt -1, Bfl-1 A1 inh -2, CSC inhib 37, T cruzi inh 19 and Calb FLC -1.
For O=C(c1cnc(N2CCN(c3ccccn3)CC2)c2ccccc12)N1CCN(c2cccc(Cl)c2)CC1 the results were TAG inh -13, Beta cell apopt 75*, Bfl-1 A1 inh -1, CSC inhib 45, T cruzi inh 7 and Calb FLC 19.
`C/C(=N/NC(=O)c1cccs1)c1cccs1` gave TAG inh 3, Beta cell apopt 2, Bfl-1 A1 inh -6, CSC inhib -10, T cruzi inh 16 and Calb FLC -1.
For CCCOc1cccc(CN2CCCCC2c2cccnc2)c1 (stereo not given) the results were Beta cell apopt -2, Bfl-1 A1 inh 0, CSC inhib -6, T cruzi inh 55* and Calb FLC -14.

Source: PubChem BioAssay (several laboratories)
